ChEMBL document CHEMBL1136201, “Synthesis and binding selectivity of 7- and 15-decylbenzolactone-V8 for the C1 domains of protein kinase C isozymes” (Bioorg Med Chem Lett, 2003)

What was measured:
[1] = target: T1, Protein kinase C delta type (Homo sapiens, UniProt Q05655); assay: Displacement of [3H]PDBu from protein kinase C Delta-C1A domain
Summary of the method: (§1)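 Synthetic C1 peptides of about 50 amino acids, used as surrogates for the PKC C1 domains, were incubated with [3H]phorbol 12,13-dibutyrate (PDBu). Competitor was assessed by inhibition of specific [3H]PDBu binding. […] Values are given with standard deviation from at least two separate experiments.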

[2] = target: T2, Protein kinase C alpha type (Homo sapiens, UniProt P17252); assay: Displacement of [3H]PDBu from protein kinase C Alpha-C1A domain; summary of the method: as §1
[3] = target: T3, Protein kinase C gamma type (Homo sapiens, UniProt P05129); assay: Displacement of [3H]-PDBu from protein kinase C gamma-C1B domain; summary of the method: as §1
[4] = target: T4, Protein kinase C eta type (Homo sapiens, UniProt P24723); assay: Displacement of [3H]PDBu from protein kinase C eta-C1A domain; summary of the method: as §1
T4 sequence (P24723 whole entry, the tested form may be a part): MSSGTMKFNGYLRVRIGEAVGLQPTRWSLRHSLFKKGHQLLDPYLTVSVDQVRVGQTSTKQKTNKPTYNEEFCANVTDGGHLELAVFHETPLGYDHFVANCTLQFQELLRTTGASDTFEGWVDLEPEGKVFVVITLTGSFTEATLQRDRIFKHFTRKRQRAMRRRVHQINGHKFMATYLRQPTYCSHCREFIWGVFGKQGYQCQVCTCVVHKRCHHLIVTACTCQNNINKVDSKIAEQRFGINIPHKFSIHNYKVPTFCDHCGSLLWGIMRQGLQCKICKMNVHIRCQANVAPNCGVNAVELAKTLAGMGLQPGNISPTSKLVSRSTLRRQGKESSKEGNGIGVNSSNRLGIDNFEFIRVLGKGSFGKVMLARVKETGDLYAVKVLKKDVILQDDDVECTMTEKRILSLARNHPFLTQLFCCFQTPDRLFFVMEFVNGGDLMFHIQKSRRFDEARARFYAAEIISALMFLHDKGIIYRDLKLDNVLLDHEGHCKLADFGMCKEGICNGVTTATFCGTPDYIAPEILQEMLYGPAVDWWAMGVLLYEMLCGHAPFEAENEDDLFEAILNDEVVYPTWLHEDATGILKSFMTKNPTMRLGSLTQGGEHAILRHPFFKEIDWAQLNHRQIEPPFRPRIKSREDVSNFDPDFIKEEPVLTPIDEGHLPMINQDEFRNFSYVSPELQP

[5] = target: T5, Protein kinase C beta type (Homo sapiens, UniProt P05771); assay: Displacement of [3H]PDBu from protein kinase C Beta-C1B domain; summary of the method: as §1
T5 sequence (P05771 whole entry, the tested form may be a part): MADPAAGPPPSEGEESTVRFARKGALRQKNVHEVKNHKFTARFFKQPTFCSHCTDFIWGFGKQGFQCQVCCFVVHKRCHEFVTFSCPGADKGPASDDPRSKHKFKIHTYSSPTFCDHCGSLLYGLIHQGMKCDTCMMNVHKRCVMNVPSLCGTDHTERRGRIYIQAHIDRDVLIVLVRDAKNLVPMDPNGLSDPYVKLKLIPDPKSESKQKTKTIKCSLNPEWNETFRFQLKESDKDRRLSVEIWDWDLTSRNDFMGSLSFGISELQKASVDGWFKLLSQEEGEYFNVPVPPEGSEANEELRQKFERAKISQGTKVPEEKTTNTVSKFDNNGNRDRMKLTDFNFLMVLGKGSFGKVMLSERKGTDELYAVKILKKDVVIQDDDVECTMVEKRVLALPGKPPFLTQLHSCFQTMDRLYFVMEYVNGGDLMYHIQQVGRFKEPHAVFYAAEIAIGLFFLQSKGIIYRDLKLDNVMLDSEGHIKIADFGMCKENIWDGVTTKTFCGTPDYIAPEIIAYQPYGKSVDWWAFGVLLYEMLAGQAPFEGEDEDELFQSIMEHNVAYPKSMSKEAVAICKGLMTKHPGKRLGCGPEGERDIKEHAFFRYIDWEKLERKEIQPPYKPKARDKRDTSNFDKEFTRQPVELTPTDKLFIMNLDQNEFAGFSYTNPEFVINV

[6] = target: T6, Protein kinase C epsilon type (Homo sapiens, UniProt Q02156); assay: Displacement of [3H]-PDBu from protein kinase C epsilon-C1A domain; summary of the method: as §1
T6 sequence (Q02156 whole entry): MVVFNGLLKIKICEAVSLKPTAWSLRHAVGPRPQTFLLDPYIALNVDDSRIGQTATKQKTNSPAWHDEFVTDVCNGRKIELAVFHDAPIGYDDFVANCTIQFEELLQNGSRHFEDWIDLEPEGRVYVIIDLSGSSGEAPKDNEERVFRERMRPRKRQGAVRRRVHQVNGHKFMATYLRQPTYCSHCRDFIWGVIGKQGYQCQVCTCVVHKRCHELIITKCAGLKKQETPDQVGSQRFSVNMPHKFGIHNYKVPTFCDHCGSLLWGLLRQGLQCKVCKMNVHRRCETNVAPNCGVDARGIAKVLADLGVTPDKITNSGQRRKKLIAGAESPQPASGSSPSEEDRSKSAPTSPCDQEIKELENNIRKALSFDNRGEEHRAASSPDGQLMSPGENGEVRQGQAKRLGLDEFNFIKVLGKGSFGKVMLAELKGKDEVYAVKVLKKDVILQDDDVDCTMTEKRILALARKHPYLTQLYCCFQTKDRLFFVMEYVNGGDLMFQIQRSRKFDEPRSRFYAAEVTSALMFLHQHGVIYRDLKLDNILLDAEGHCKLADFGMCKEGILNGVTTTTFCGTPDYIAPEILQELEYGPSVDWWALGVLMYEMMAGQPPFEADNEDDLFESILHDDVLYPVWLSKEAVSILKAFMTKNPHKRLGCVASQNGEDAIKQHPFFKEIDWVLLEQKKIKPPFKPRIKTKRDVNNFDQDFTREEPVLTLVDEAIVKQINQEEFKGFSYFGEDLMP

[7] = target: T6, Protein kinase C epsilon type; assay: Displacement of [3H]-PDBu from protein kinase C epsilon-C1B domain; summary of the method: as §1
[8] = target: Protein kinase C theta type (Homo sapiens, UniProt Q04759); assay: Displacement of [3H]PDBu from protein kinase C Theta-C1B domain; summary of the method: as §1
Sequence of Protein kinase C theta type (Q04759 whole entry, the tested form may be a part): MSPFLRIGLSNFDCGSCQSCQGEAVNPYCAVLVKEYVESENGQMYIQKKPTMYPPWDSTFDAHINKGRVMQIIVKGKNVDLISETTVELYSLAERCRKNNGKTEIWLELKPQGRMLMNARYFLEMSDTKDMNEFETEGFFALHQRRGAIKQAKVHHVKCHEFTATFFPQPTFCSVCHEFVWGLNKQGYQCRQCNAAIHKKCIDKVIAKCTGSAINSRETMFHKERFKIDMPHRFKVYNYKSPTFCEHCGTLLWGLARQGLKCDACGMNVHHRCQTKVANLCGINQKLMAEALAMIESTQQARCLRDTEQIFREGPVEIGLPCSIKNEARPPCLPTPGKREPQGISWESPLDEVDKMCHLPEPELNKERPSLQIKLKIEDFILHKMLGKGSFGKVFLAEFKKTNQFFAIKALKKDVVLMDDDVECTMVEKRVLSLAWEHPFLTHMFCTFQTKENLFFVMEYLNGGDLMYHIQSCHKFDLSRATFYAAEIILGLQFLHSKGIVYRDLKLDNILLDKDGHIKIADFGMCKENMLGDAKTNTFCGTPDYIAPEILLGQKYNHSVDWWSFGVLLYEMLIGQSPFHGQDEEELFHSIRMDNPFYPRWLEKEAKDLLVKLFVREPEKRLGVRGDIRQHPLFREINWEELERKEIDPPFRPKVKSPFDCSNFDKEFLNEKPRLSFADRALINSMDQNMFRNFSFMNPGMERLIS

[9] = target: T5, Protein kinase C beta type; assay: Displacement of [3H]PDBu from protein kinase C Beta-C1A domain; summary of the method: as §1
[10] = target: T4, Protein kinase C eta type; assay: Displacement of [3H]PDBu from protein kinase C eta-C1B domain; summary of the method: as §1
[11] = target: T2, Protein kinase C alpha type; assay: Displacement of [3H]PDBu from protein kinase C Alpha-C1B domain; summary of the method: as §1
[12] = target: T3, Protein kinase C gamma type; assay: Displacement of [3H]PDBu from protein kinase C gamma-C1A domain; summary of the method: as §1
[13] = target: T1, Protein kinase C delta type; assay: Displacement of [3H]PDBu from protein kinase C Delta-C1B domain; summary of the method: as §1

T1 sequence (Q05655 whole entry, the tested form may be a part): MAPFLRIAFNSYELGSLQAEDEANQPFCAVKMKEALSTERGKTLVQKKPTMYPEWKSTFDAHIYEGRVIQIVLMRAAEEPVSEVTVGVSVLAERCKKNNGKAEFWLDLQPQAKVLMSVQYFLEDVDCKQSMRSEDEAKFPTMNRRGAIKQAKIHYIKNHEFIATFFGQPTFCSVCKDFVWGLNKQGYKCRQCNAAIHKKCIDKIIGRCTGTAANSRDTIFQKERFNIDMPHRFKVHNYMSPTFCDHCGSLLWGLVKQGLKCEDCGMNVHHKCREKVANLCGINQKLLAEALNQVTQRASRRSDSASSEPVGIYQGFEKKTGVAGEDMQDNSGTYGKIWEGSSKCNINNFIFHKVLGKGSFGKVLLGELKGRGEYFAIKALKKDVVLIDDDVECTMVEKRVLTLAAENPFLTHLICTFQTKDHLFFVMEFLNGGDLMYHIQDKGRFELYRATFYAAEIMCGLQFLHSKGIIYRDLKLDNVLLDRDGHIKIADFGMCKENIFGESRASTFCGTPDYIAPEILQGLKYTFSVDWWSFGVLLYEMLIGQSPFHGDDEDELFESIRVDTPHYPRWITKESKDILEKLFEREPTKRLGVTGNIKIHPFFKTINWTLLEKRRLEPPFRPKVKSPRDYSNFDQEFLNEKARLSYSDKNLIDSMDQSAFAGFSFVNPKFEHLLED

| Compound | Ki [1] [µM] | Ki [2] [nM] | Ki [3] [nM] | Ki [4] [µM] | Ki [5] [nM] | Ki [6] [µM] | Ki [7] [nM] | Ki [8] [nM] | Ki [9] [nM] | Ki [10] [nM] | Ki [11] [µM] | Ki [12] [nM] | Ki [13] [nM] |
| --- | --- | --- | --- | --- | --- | --- | --- | --- | --- | --- | --- | --- | --- |
| CCCCCCCCCCc1ccc2c(c1)N(C)[C@@H](C(C)C)C(=O)O[C@H](CO)C2 | 6.15 | 412 | 675 | 1.59 | 610 | 4.83 | 83 | 62 | 1140 | 37 | 4.05 | 2360 | 149 |
| CCCCCCCCCCc1cccc2c1C[C@@H](CO)OC(=O)[C@H](C(C)C)N2C | > 10 | 870 | 1720 | 4.25 | 2690 | 7.88 | 540 | 167 | 539 | 111 | > 10 | 970 | 92 |
| CCCCCCCCCCCN1c2ccccc2C[C@@H](CO)OC(=O)[C@@H]1C(C)C | 30.3 | 4580 | 2820 | 6.33 | 2070 | 5.36 | 411 | 358 | 4690 | 189 | > 10 | 5750 | 415 |
